# The source made the active and inactive calls. The rule behind the calls is not given here.
# How the values were obtained:
# Septoria = assay: Antifungal activity against Septoria tritici at 25 ug/mL; type: functional
# Summary of the method: (§1)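 In vitro antifungal screening assay against the named Septoria species, testing purified compounds at a single concentration of 25 µg/mL.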
# [1] = Antifungal activity against Septoria nodorum at 25 ug/mL; type: functional; summary of the method: as §1
SMILES,Activity (Septoria),Activity [1]
CNC(=O)O[C@H]1CC(=O)N([C@H]2O[C@@H](COC(C)=O)[C@H](OC(N)=O)[C@@H](O)[C@@H]2O)c2cc(cc(O)c2Cl)C/C(C)=C/C=C/[C@@H](OC)[C@@]2(O)C[C@H](OC(=O)N2)[C@@H](C)[C@H]2O[C@@]12C,inactive,inactive
CNC(=O)O[C@H]1CC(=O)N([C@H]2O[C@@H](CO)[C@H](OC(N)=O)[C@@H](O)[C@@H]2O)c2cc(cc(O)c2Cl)C/C(C)=C/C=C/[C@@H](OC)[C@@]2(O)C[C@H](OC(=O)N2)[C@@H](C)[C@H]2O[C@@]12C,inactive,inactive
CNC(=O)O[C@H]1CC(=O)N([C@H]2O[C@@H](CO)[C@H](OC(N)=O)[C@@H](OC)[C@@H]2O)c2cc(cc(O)c2Cl)C/C(C)=C/C=C/[C@@H](OC)[C@@]2(O)C[C@H](OC(=O)N2)[C@@H](C)[C@H]2O[C@@]12C,inactive,inactive
CNC(=O)O[C@H]1CC(=O)N([C@H]2O[C@@H](COC(C)=O)[C@H](OC(N)=O)[C@@H](OC)[C@@H]2O)c2cc(cc(O)c2Cl)C/C(C)=C/C=C/[C@@H](OC)[C@@]2(O)C[C@H](OC(=O)N2)[C@@H](C)[C@H]2O[C@@]12C,inactive,inactive
CNC(=O)O[C@H]1CC(=O)N([C@H]2O[C@@H](COC(C)=O)[C@H](OC(N)=O)[C@@H](O)[C@@H]2O)c2cc(cc(O)c2Cl)C/C(C)=C/C=C/[C@@H](OC)[C@@]2(O)C[C@H](OC(=O)N2)[C@@H](C)/C=C/1C,inactive,inactive
CNC(=O)O[C@H]1CC(=O)N([C@H]2O[C@@H](COC(C)=O)[C@H](OC(N)=O)[C@@H](OC)[C@@H]2O)c2cc(cc(O)c2Cl)C/C(C)=C/C=C/[C@@H](OC)[C@@]2(O)C[C@H](OC(=O)N2)[C@@H](C)/C=C/1C,inactive,inactive
CNC(=O)O[C@H]1CC(=O)N([C@H]2O[C@@H](CO)[C@H](O)[C@@H](OC)[C@@H]2O)c2cc(cc(O)c2Cl)C/C(C)=C/C=C/[C@@H](OC)[C@@]2(O)C[C@H](OC(=O)N2)[C@@H](C)[C@H]2O[C@@]12C,inactive,inactive
CNC(=O)O[C@H]1CC(=O)N([C@H]2O[C@@H](CO)[C@H](O)[C@@H](O)[C@@H]2O)c2cc(cc(O)c2Cl)C/C(C)=C/C=C/[C@@H](OC)[C@@]2(O)C[C@H](OC(=O)N2)[C@@H](C)[C@H]2O[C@@]12C,inactive,inactive
